# Sampled rows, rich in hits. Any-hit rate of the full collection: about 2.9%.
# MIN6 prolif-1: MIN6 beta-cell proliferation induction | MIN6 cells proliferation, ATPlite luminescence, 48 h; cells starved in 0.2% serum; 100% = growth in 10% serum | proliferation, % at 10 µM | 0.29% of 330,000 active | AID 2380;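 active means compounds whose signal lies at least 3.5 SD above the mean of all wells on their plate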
# H9c2 TAG inh: triacylglycerol accumulation inhibition | H9c2 cells, Nile Red lipid (TAG) fluorescence; cells loaded with 200 µM oleic acid | inhibition, % at 12.5 µM | 0.66% of 230,000 active;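 active means pattern-corrected inhibition of lipid staining of at least 50% with the nuclear-stain viability signal not falling by more than 50%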
# T cruzi repl: T. cruzi replication inhibition. inhibition, % (no concentration beside the values). 1.4% of 300,000 active. T. cruzi beta-gal in NIH3T3, luminescence, 90 h. AID 1885;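 active means mean inhibition across valid replicates above about 55%, limit read from the data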;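 further: signal also drops with host cell toxicity which is not excluded here; higher percent means less beta-gal luminescence so fewer parasites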
#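 Read-out: Parasite load inhibition, % | Test system: Mouse NIH/3T3 fibroblasts infected with β-gal-expressing T. cruzi Tulahuen C4 | Amount: 5,000 cells/well | Medium: DMEM, 2% fetal bovine serum | Signal: GalScreen β-gal luminescence, detergent lysis, 60 min | Timing: 3 h attach, ≥90 h co-culture | Also added: Tulahuen C4 trypomastigotes, 5000/well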
# Rev-erbA mod: Rev-erb alpha (human) modulation; Rev-erbα–FITC-DNA binding, fluorescence polarization, 90 min; activity, % at 10 µM; 0.79% of 370,000 active;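 active means activity above about 14%, limit read from the data; passing the limit was not always enough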
# Target sequence (P20393 whole entry, looked up): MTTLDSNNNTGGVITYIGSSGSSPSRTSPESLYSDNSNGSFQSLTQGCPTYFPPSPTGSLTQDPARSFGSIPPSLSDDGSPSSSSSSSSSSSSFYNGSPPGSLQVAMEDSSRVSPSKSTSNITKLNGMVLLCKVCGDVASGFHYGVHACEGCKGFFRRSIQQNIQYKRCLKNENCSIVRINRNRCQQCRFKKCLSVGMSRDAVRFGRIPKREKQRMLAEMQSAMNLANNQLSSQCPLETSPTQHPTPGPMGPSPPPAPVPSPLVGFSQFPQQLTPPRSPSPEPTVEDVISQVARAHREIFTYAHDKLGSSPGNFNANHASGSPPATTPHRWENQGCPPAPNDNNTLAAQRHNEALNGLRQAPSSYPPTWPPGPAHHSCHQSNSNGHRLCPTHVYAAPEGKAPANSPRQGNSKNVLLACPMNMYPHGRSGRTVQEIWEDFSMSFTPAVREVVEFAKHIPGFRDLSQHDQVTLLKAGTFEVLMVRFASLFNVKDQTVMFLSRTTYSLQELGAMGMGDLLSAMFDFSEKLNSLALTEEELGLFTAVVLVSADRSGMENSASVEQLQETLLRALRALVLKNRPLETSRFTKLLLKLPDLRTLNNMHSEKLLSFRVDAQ
# hiPSC survival: increases survival of single human iPS cells. hiPSC single-cell survival, ATPlite luminescence; 100% = ROCK inhibitor wells, 0% = DMSO. survival enhancement, % at 20 µM. 0.044% of 360,000 active; in the data active means survival enhancement above about 18%;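 further: cells exposed to compounds for 16 hours before the ATP read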
# PG9 Ab binder: binds the HIV-1 gp120 antibody PG9 | TR-FRET gp120-PG9 antibody binding | 0.43% of 360,000 active | AID 624416 | inhibition, % at 6.7 µM; in the data active means inhibition above about 8.5%
# MIN6 prolif-2: MIN6 beta-cell replication induction, confirmed. shares compounds with MIN6 prolif-1. MIN6 beta-cell proliferation, ATPlite luminescence, 48 h; cells kept in 0.2% serum; scaled between 0.2% and 10% serum. proliferation increase, % at 50 µM. 920 tested, under 10 active. AID 463095;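 active means proliferation increase above 40% at any of the four tested concentrations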
# Numbers stand for hits; n = inactive; x = no result given.
SMILES,MIN6 prolif-1,H9c2 TAG inh,T cruzi repl,Rev-erbA mod,hiPSC survival,PG9 Ab binder,others
CC(C)=C(c1ccc(Cl)cc1)c1c(N)ncnc1N,x,n,x,n,n,n,
COC(=O)C1CCN(C(=O)c2oc3c(Cl)cc(C)cc3c2C)CC1,11.5,x,n,n,n,n,MIN6 prolif-2=n
O=C(COC(=O)/C=C/c1ccc(S(=O)(=O)N2CCOCC2)cc1)NCc1ccc(F)cc1,n,n,n,n,n,n,
O=C1C=C(N2CCCCCC2)C2(CCCCC2)O1,n,n,n,n,n,n,
O=C(c1ccc(SCc2cccc(Br)c2)c([N+](=O)[O-])c1)N1CCN(c2ccccn2)CC1,n,n,58,n,n,n,
COC(=O)c1ccccc1-c1ccc(C=O)o1,n,n,n,n,n,n,
O=C1OC(Nc2ccc3c(c2)OCO3)c2ccccc21 (centres undefined),5.0,n,n,n,n,n,MIN6 prolif-2=n
Clc1cccc(OCCCCN2CCCCC2)c1,n,n,n,n,n,n,
CC(C)CCNC(=O)CN1N=C(c2ccc(Cl)cc2)CCC1=O,7.3,x,n,n,n,n,MIN6 prolif-2=n
N#Cc1cc2c(nc1SCC(=O)Nc1nccs1)CCCCC2,n,x,n,n,n,37,
O=C(O)c1ccc(/C=C2\SC(=S)N(NC(=O)c3ccccc3[N+](=O)[O-])C2=O)cc1,n,x,n,n,n,n,
Cc1ccc(O)c(C(=O)c2cc(C(=O)NCCc3ccccc3)c(=O)n(CCc3ccccc3)c2)c1,n,x,61.1,n,n,n,
COc1cccc(CN(CC(=O)NCC2CCCO2)C(=O)CNS(=O)(=O)c2ccccc2)c1 (centres undefined),n,x,n,n,n,n,
CC1=C(C(=O)N2CCOCC2)CC(CC(=O)NCC2CCCCC2)C(=O)N1CCCN1CCCC1=O (centres undefined),x,n,x,n,n,n,
COc1ccc(C(N)c2csc(Nc3ccc(C(=O)c4ccccc4)cc3)n2)cc1 (centres undefined),x,n,x,n,n,n,
COc1ccc(CCN(Cc2ccccn2)C(=S)Nc2cccc(C)c2)cc1OC,8.7,n,n,n,n,n,MIN6 prolif-2=n
CC(=O)c1ccc(OCC(=O)NC2CCS(=O)(=O)C2)cc1 (centres undefined),5.0,x,n,n,n,n,MIN6 prolif-2=n
NC(=Nc1ccccc1)NC(=O)c1nc(Cl)c(N)nc1N,n,n,n,n,n,n,
Cn1c(=O)[nH]c(=O)c2c1nc1n2CCCN1CCc1ccccc1,7.2,n,x,n,n,n,MIN6 prolif-2=n
Cc1noc(/C=C/c2ccco2)c1S(=O)(=O)N1CCC(C(=O)NC(C)c2ccccc2)CC1 (centres undefined),n,n,n,n,n,n,
CCOC(=O)c1cnc2ccc(C(=O)OC)cc2c1NCCc1ccc(OC)c(OC)c1,0.0,x,n,n,n,n,MIN6 prolif-2=n
CCOC(=O)c1c(NC(=O)CC)sc(C(=O)NC2CCCC2)c1C,8.1,x,n,n,n,n,MIN6 prolif-2=n
Cc1ccc(N(C(=O)c2snc(C(N)=O)c2N)C(C(=O)NCC2CCCO2)c2ccc(C)o2)c(C)c1 (centres undefined),17,x,n,n,n,n,MIN6 prolif-2=n
Cc1ccc(C2=NNC(C(O)C(O)C(O)CO)S2)cc1 (centres undefined),5.8,n,n,n,n,n,MIN6 prolif-2=n
O=C(CCCn1c(=S)[nH]c2cc3c(cc2c1=O)OCO3)NCCc1ccc(Cl)cc1,x,n,x,n,n,n,
SMILES,MIN6 prolif-1,H9c2 TAG inh,T cruzi repl,Rev-erbA mod,hiPSC survival,PG9 Ab binder,others
O=C(OCc1nnc(-c2ccccc2)o1)c1cc([N+](=O)[O-])ccc1Cl,n,n,n,n,n,n,
CCOc1ccc(-c2nc(-c3cccnc3)no2)cc1OCC,9.7,n,n,n,n,n,MIN6 prolif-2=n
CC(=O)[C@@]1(O)C(C)CC2C3C=C(C)C4=Cc5c(cnn5-c5ccccc5)C[C@]4(C)C3C(O)C[C@@]21C (some centres undefined),x,x,64,n,n,n,
COc1ccc(/C=N\NC(=O)c2c(C)nc3ccc(Br)cn23)cc1,n,x,n,n,n,n,
CCOC(=O)c1c(C)nc2sc3c(c2c1-c1ccc(OC)cc1)NC(c1ccccc1)NC3=O (centres undefined),9.2,x,n,n,26,n,MIN6 prolif-2=n
Cn1cc(CNC(=O)c2cc(-c3ccc(Br)cc3)nc3ccccc23)cn1,n,n,n,n,n,n,
S=c1[nH]nc(CN2CCCCC2)n1Cc1ccccc1,8.0,n,n,n,n,n,MIN6 prolif-2=n
CCOC(=O)C1=C(CNCCOc2ccc(OC)cc2)NC(=O)NC1c1ccc2c(c1)OCO2 (centres undefined),n,n,n,n,n,n,
Brc1cccc(Nc2nc(-c3cccnc3)cs2)c1,n,n,n,n,n,n,
CCn1c(CNC(=O)c2ccccc2OC)nnc1SCC(=O)c1ccc(F)cc1,5.8,x,n,n,n,n,MIN6 prolif-2=n
C=CCn1c(-c2cccc(OC)c2)nc2nc3ccccc3nc21,9.1,x,n,n,n,n,MIN6 prolif-2=n
Cc1ccc(OCc2ccc(C(=O)Nc3nc4ccccc4n3Cc3ccccc3)o2)c([N+](=O)[O-])c1,n,n,n,n,n,n,
COCCN(C(=O)COC(=O)c1sccc1C)c1c(N)n(Cc2ccccc2)c(=O)[nH]c1=O,n,n,n,n,n,n,
COc1ccccc1C(C)NCC(=O)Nc1ccccc1C(F)(F)F (centres undefined),5.3,n,n,n,n,n,MIN6 prolif-2=n
Cc1ccccc1NS(=O)(=O)c1ccc(C(=O)NCC(c2ccco2)N(C)C)cc1 (centres undefined),12,n,n,n,n,n,MIN6 prolif-2=n
COc1cccc(-c2nc(CS(=O)CC(=O)NCCc3ccccc3)c(C)o2)c1 (centres undefined),n,x,n,n,n,n,
O=C(c1cccc(Cl)c1)N1CCN(c2ccc(N3CCOCC3)nn2)CC1,14,n,n,n,n,n,MIN6 prolif-2=n
COC(=O)N1C(=O)[C@@](CC(C)C)(c2ccccc2)N1C(=O)OC,17.2,x,n,x,x,x,MIN6 prolif-2=n
COc1ccccc1Sc1nc(-c2ccccn2)ncc1OC,n,n,n,n,23,n,
Cc1cc(NC(=O)c2cnn3c(C(F)F)cc(C4CC4)nc23)no1,5.5,n,n,n,n,n,MIN6 prolif-2=n
CCc1cc2c(=O)c(-c3nc4ccccc4[nH]3)coc2c(CN2CCCCC2C)c1O (centres undefined),n,n,n,n,n,n,
COc1cc(-c2nc(-c3ccc4c(c3)-c3ccccc3S4(=O)=O)c(-c3ccccc3)[nH]2)cc(OC)c1OC,n,x,59,n,n,n,
O=C(NNC(=O)C1CC(c2cccnc2)=NO1)Nc1cccc(F)c1 (centres undefined),5.6,n,n,n,n,n,MIN6 prolif-2=n
Cc1c(C)c2cc(Cl)c(OCC(=O)Nc3ccccn3)cc2oc1=O,x,n,x,n,n,n,
CCN(CCn1cccn1)Cc1nc(-c2ccc(OC)cc2)no1,7.2,n,n,n,n,n,MIN6 prolif-2=n
O=C1CCC(C(=O)N2CCSCC2)CN1Cc1ccc(Cl)cc1 (centres undefined),26.6,x,n,n,n,n,MIN6 prolif-2=n
CCOc1nc(Nc2ccccc2F)nc(OCC)n1,5.0,n,n,n,n,n,MIN6 prolif-2=n
Cn1c(N)c(C(=O)COC(=O)c2cc(-c3ccco3)nc3ccccc23)c(=O)n(Cc2ccccc2)c1=O,n,x,n,x,x,x,
COc1cccc(CC2(CO)CCCN(Cc3ccc(-c4ccco4)cc3)C2)c1 (centres undefined),n,n,58,n,n,n,
